# Screening data (PubChem)
# Rows were chosen to be rich in hits. Some 4.3% of all compounds tested hit in one or more screens of this group.
# PREPL inh = inhibitors of human prolyl oligopeptidase-like enzyme PREPL | hit rate 0.68% among 320,000 | Q4J6C6 | recombinant PREPL, fluorescence polarization activity-based probe | inhibition, % at 5.96 µM; in the data active = inhibition above about 43%;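 also: 0% = enzyme with DMSO and 100% = wells lacking enzyme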
# Target sequence (Q4J6C6 whole entry, looked up): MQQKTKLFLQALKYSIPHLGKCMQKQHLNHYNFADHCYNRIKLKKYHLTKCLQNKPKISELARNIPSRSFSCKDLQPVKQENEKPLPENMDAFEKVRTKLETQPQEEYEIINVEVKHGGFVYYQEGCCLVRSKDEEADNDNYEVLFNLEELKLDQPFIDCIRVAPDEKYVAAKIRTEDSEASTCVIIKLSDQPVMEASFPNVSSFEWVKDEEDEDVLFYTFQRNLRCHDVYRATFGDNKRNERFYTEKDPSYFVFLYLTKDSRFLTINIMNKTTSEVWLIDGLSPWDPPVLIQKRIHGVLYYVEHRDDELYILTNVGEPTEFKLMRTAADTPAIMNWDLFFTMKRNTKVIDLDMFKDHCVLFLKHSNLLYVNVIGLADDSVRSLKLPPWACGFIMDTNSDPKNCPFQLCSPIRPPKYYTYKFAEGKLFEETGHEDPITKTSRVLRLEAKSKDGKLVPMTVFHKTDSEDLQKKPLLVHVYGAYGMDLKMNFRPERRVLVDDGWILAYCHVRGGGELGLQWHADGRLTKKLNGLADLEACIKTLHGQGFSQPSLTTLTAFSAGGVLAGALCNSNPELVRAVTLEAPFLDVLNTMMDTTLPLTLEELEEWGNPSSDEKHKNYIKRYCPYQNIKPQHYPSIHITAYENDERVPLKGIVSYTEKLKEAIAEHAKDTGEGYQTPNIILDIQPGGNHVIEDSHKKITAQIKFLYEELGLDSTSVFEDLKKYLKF
# ALR H2O2 inh = human ALR oxidase inhibition via reduced H2O2; inhibition, % (no concentration beside the values); purified ALR, DTT oxidation, H2O2 HRP-luminol luminescence; hit rate 3.8% among 290,000;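 active = mean replicate inhibition above about 79%, with every replicate also reaching it, limit read from the data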
# UBC9 SUMO inh = SUMOylation inhibition; P63279; HTRF SUMOylation assay, SAE1/SAE2 + UBC9, in vitro; inhibition, % at 35 µM; hit rate 0.36% among 290,000; in the data active = inhibition above about 50%, passing the limit was not always enough
# UBC13 polyUb = blocks human UBC13 polyubiquitin chain formation; AID 485273; inhibition, % at 20 µM; hit rate 0.47% among 330,000; TR-FRET; in the data active = inhibition above about 45%, passing the limit was not always enough
# Rin1-Abl PPI inh = inhibitors of human Rin1-Abl protein interaction; inhibition, % at 7.35 µM; TR-FRET Rin1/Abl binding, biochemical; AID 588664; P00519+Q13671; hit rate 0.4% among 360,000; in the data active = inhibition above about 5%, passing the limit was not always enough
# RBBP9 inh = blocks human serine hydrolase RBBP9; recombinant RBBP9, FP-Rh probe fluorescence polarization; hit rate 0.2% among 220,000; O75884; inhibition, % at 7.94 µM;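 active = inhibition above the campaign mean of all tested compounds plus 3 SD, cut at about 14% in these data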;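 also: plate controls were DMSO wells with RBBP9 for no effect and wells lacking RBBP9 protein for full effect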
#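 System: RBBP9 protein / Buffer or medium: Tris/NaCl buffer pH 8.0 with 0.1% Pluronic / Probe or stimulus: Serine-hydrolase probe FP-Rh, 375 nM pre-mixing / Dosing: 7.94 µM single dose, 0.794% DMSO / Times: enzyme-compound preincubation 30 min, then probe labeling 45 min, 25 °C / Technique: fluorescence polarization (mP), excitation 525 nm, emission 598 nm / Replication: singlicate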
# An asterisk follows results filed as active; · = no result shown.
SMILES,PREPL inh,ALR H2O2 inh,UBC9 SUMO inh,UBC13 polyUb,Rin1-Abl PPI inh,RBBP9 inh
CN(C)c1cccc(C(=O)NNC(=S)NC2CCCC2)c1,15,99*,7,3,0,-4
CC1=NOC(=O)/C1=C\c1ccc(-c2ccc(Br)cc2C(=O)O)o1,-4,89*,9,-8,-3,-5
COc1cc(/C(C)=N\NC(=O)CSc2nc3ccccc3n2C)ccc1O,-11,99*,11,3,1,-12
COc1cc(C(=O)c2ccccc2C(=O)O)c(OC)c2c1CCCC2,·,·,·,·,2,·
O=C(Nc1ccccc1O)c1cc(S(=O)(=O)N2CCOCC2)c(Cl)cc1Cl,3,90*,60*,6,1,-4
COc1cc(/C=N/NC(=O)CNC(=O)c2ccco2)ccc1O,12,99*,5,0,0,-4
C[C@@H](NC(=O)[C@@H]1Cc2ccccc2CN1)C(=O)Nc1ccc2c(c1)OCO2,5,·,1,-7,3,·
O=c1c2ccccc2[nH]c2ccc(O)cc12,27,87*,18,-15,-1,·
CN(Cc1n[nH]c(=S)n1C)S(=O)(=O)c1ccccc1,1,85*,2,5,-1,-8
Cc1noc(C)c1C(=O)N1CCC1(C)C(=O)NS(=O)(=O)Cc1cccc(Cl)c1 (stereo unspecified),·,·,·,·,0,·
CCc1ccccc1N(CC(=O)N1CCc2ccccc2C1)S(C)(=O)=O,-13,2,-15,-6,3,·
NC(=O)c1cc(N)ccc1N1CCCC1,26,83*,19,-14,6,6
O=[N+]([O-])c1ccc(O)c(/C=N/n2c(-c3ccccc3)n[nH]c2=S)c1,-2,93*,10,-5,2,·
Cn1cc(CN2CCCC(C(=O)c3cc(F)ccc3F)C2)c2ccccc21 (stereo unspecified),10,-7,-2,-1,0,-9
O=C(NC1CC1)c1ccc(CSCc2ccccc2Cl)o1,-1,84*,·,12,-3,·
CC1Cc2ccccc2N1S(=O)(=O)c1cccc(C(=O)N2CC(=O)Nc3ccccc32)c1 (stereo unspecified),22,·,-8,-5,-2,-9
CC(C)CC(N)c1csc(NC(=O)Nc2ccccc2C(C)(C)C)n1 (stereo unspecified),·,·,·,·,-4,·
CC(=O)c1c(C)[nH]c(C(=O)OCC(=O)N2CCN(c3ccccc3)CC2)c1C,·,·,·,·,-5,·
N=C1/C(=C/c2cccn2Cc2ccc(Cl)cc2)C(=O)N=C2SC=CN12,-13,-1,50*,-17,4,0
C=C(CN(C)C)C(=O)c1cc(OC)c(OC)cc1OC,·,·,·,·,4,·
O=C(NNC(=O)c1sccc1-n1cccc1)c1ccc(Cl)cc1,2,-8,15,-8,-4,-2
CCc1cccc(NC(=O)CCc2c(C)nn(-c3ccc(N4CCOCC4)nn3)c2C)c1,13,-7,15,-11,6,·
Cc1ccc(C(=O)NCCCNCCCNC(=O)c2ccc(C)nc2)cn1,6,-2,20,24,-4,-12
O=C(COc1ccc(Br)cc1)NNC(=O)Cc1ccc(S(=O)(=O)N2CCOCC2)s1,·,·,·,·,1,·
CCOc1ccc(Cl)cc1-c1cc(C(=O)Nc2ccc(C(C)C)cc2)[nH]n1,·,·,·,·,-7,·
SMILES,PREPL inh,ALR H2O2 inh,UBC9 SUMO inh,UBC13 polyUb,Rin1-Abl PPI inh,RBBP9 inh
COc1ccc(C(=O)N2CCCC(C(N)=O)C2)cc1S(=O)(=O)N1CCOCC1 (stereo unspecified),-4,·,·,3,2,·
CC1CC2(CC(C)(C(=O)CSc3nc4ccccc4s3)OC2=O)C(=O)O1 (stereo unspecified),3,98*,8,0,-3,-1
O=C(CCC(=O)N1CCOc2ccc(Cl)cc21)NCCCN1CCOCC1,-1,1,5,7,0,·
O=C(N/N=C/c1coc2ccc(Cl)cc2c1=O)c1ccncc1,·,-4,3,22,-2,·
Cc1occc1-c1nnc(SCC(=O)c2c[nH]c3ccccc23)n1C,21,-9,16,2,-2,-6
CC(=O)Nc1cccc(C(=O)/C=C/c2ccc(N(C)C)cc2)c1,-12,99*,13,-119,-12,-9
O=C(Cc1ccc([N+](=O)[O-])cc1)N1CCN=C1SCc1ccccc1,5,-4,1,-5,-1,0
COc1ccc(N2CC(C(=O)Nc3nnc(SCc4cccnc4)s3)CC2=O)cc1 (stereo unspecified),15,20,8,-2,-2,·
Cc1c(Br)c(C(F)(F)F)nn1CC(=O)NCc1ccccc1,-3,6,-6,4,-2,1
CCOc1cnn(-c2ccccc2)c(=O)c1Cl,-5,96*,10,3,0,·
O=C1NCCc2onc(-c3ccc(Br)cc3)c21,·,·,·,·,2,·
O=C(c1ccc(OC2CCN(CCc3ccccc3)CC2)cc1)N1CCC(CO)CC1,13,-14,2,4,7,·
CCOc1ccc(C(=O)N/N=C/c2cc([N+](=O)[O-])cs2)cc1,-1,5,18,-11,-2,-7
O=C(Nc1ccc(N2CCCCCC2)cc1)c1ccc[nH]1,17,99*,·,-17,3,·
CCN(CC(=O)Nc1cccc(S(=O)(=O)N(C)c2ccccc2)c1)Cc1cccs1,-4,-14,·,7,2,·
CCN(C(=O)C(C)N1C(=O)/C(=C/c2ccco2)SC1=S)C1CCS(=O)(=O)C1 (stereo unspecified),15,-20,38,-30,6,·
Cc1cc(OC2CCCCC2)nc(-c2ccccc2O)n1,-3,99*,-19,7,-5,-8
COc1ccccc1/C=C1/SC(=O)N(CCC(=O)Nc2ccc(S(=O)(=O)Nc3nccs3)cc2)C1=O,7,2,59*,-2,0,-5
O=C(NCCO)C(=O)NCC1OCCCN1S(=O)(=O)c1ccc2c(c1)OCCO2 (stereo unspecified),5,-4,-1,6,-2,·
COc1cccc(NC(=O)c2c([N+](=O)[O-])cnn2C)c1,2,96*,1,4,0,·
CC(=O)N1CCN(c2ccccc2NC(=O)c2ccc(Br)o2)CC1,-8,·,5,-4,1,·
Cc1oc(-c2ccc(Cl)cc2)nc1CS(=O)CC(=O)NC1CC1 (stereo unspecified),-10,99*,1,8,2,·
Cc1cc2nc(-c3ccc(SCc4ccccn4)nc3)[nH]c2cc1C,-10,98*,6,4,-2,-18
O=C(N/N=C/c1cc(Cl)cc([N+](=O)[O-])c1O)c1ccccc1NS(=O)(=O)c1cccs1,16,10,100*,-57,0,-2
O=C(CCNC(=O)C1CCN(S(=O)(=O)c2ccc(F)cc2)CC1)NCCc1ccc(Cl)cc1,27,-18,0,6,-3,·
SMILES,PREPL inh,ALR H2O2 inh,UBC9 SUMO inh,UBC13 polyUb,Rin1-Abl PPI inh,RBBP9 inh
C=CCn1c(O)c2ccc(C(=O)N=NC(=O)c3ccc(F)cc3)cc2c1O,20,-12,·,0,-5,·
O=[N+]([O-])c1cccnc1N1CCN(c2ccc(F)cc2)CC1,14,98*,18,0,-1,1
O=C(Nc1ccc(OC(F)(F)F)cc1)c1cnccn1,-3,-5,10,-11,2,·
N#C/C(=C/c1cccc([N+](=O)[O-])c1)C(=O)Nc1ccccc1O,6,96*,9,2,4,-1
CCOC(=O)c1cc(C#N)c(N2CCN(c3ccc(OC)cc3)CC2)[nH]c1=O,22,93*,30,-5,-6,4
O/N=C(\Cc1cscn1)c1ccc(O)cc1O,15,82*,-4,18,2,1
CC(=O)NC(c1ccc(C(C)C)cc1)c1ccc2cccnc2c1O (stereo unspecified),-36,-9,56*,-16,2,·
